# Calls of active or inactive are those of the source. The calls are words filed in the database; no cut-off is given here.
# Assays:
# Staphylococcus aureus [1] = assay: Antibacterial activity against methicillin-resistant Staphylococcus aureus clinical isolate 1104060 after 16 to 20 hrs by broth microdilution method; assay type: functional
# How it was run: (§1)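 CLSI broth microdilution in Mueller-Hinton broth. A 4-6 h culture was diluted to about 10⁶ CFU/mL and mixed 1:1 with compound dilutions prepared at 256 to 0.5 µg/mL from aqueous stocks. Plates were incubated at 37 °C for 16-20 h and read visually for MIC. Each concentration was run in duplicate, and the experiment was repeated at least twice. Vancomycin and meropenem were comparators.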
# Staphylococcus aureus [2] = assay: Antibacterial activity against Staphylococcus aureus ATCC 29213 after 16 to 20 hrs by broth microdilution method; assay type: functional
# How it was run: (§2)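 Broth microdilution per CLSI. Bacteria grown 4-6 h (about 10⁸ CFU/mL), then diluted to about 10⁶ CFU/mL. Medium: Mueller-Hinton broth, except Luria-Bertani broth for E. coli. Compounds in sterile water, twofold series 256-0.5 µg/mL, mixed 1:1 with inoculum, 37 °C for 16-20 h. MIC is the lowest concentration without visible growth. Duplicate wells; experiment repeated at least twice.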
# Salmonella enterica = assay: Antibacterial activity against Salmonella enterica ATCC 13076 after 16 to 20 hrs by broth microdilution method; assay type: functional; how it was run: as §2
# Escherichia coli [3] = assay: Antibacterial activity against Escherichia coli ATCC 25922 after 16 to 20 hrs by broth microdilution method; assay type: functional; how it was run: as §2
# Staphylococcus aureus [4] = assay: Antibacterial activity against methicillin-resistant Staphylococcus aureus clinical isolate 0906202 after 16 to 20 hrs by broth microdilution method; assay type: functional; how it was run: as §1
# Escherichia coli [5] = assay: Antibacterial activity against drug-resistant NDM1 producing Escherichia coli clinical isolate SM-15-84 after 16 to 20 hrs by broth microdilution method; assay type: functional; how it was run: as §1
# Escherichia coli [6] = assay: Antibacterial activity against drug-resistant NDM1 producing Escherichia coli clinical isolate CF-15-61 after 16 to 20 hrs by broth microdilution method; assay type: functional; how it was run: as §1
# Escherichia coli [7] = assay: Induction of inner membrane permeabilization in Escherichia coli ATCC 25922 at 10 to 20 ug/ml measured every 2 mins for 12 mins by propidium iodide staining-based fluorescence assay; assay type: functional, organism-based
# How it was run: (§3)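 Mid-log cells (~10⁸ CFU/mL) were suspended in PBS (S. aureus) or HEPES/glucose/KCl (E. coli). They were preincubated with propidium iodide for 30 min (S. aureus) or 40 min (E. coli), and baseline fluorescence was read for 8 min. Compound was added to 20 µg/mL final, and fluorescence (ex 535/em 617 nm) was read every 2 min for 12 min.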
# Escherichia coli [8] = assay: Antibacterial activity against drug-resistant NDM1 producing Escherichia coli clinical isolate Ecl-14-56 after 16 to 20 hrs by broth microdilution method; assay type: functional; how it was run: as §1
# Staphylococcus aureus [9] = assay: Antibacterial activity against methicillin-resistant Staphylococcus aureus clinical isolate 1207007 after 16 to 20 hrs by broth microdilution method; assay type: functional; how it was run: as §1
# Klebsiella pneumoniae [10] = assay: Antibacterial activity against drug-resistant carbapenemase producing Klebsiella pneumoniae clinical isolate KP-14-45 after 16 to 20 hrs by broth microdilution method; assay type: functional; how it was run: as §1
# Klebsiella pneumoniae [11] = assay: Antibacterial activity against drug-resistant carbapenemase producing Klebsiella pneumoniae clinical isolate KP-14-4 after 16 to 20 hrs by broth microdilution method; assay type: functional; how it was run: as §1
# Escherichia coli [12] = assay: Antibacterial activity against drug-resistant NDM1 producing Escherichia coli clinical isolate Ecl-14-58 after 16 to 20 hrs by broth microdilution method; assay type: functional; how it was run: as §1
# Klebsiella pneumoniae [13] = assay: Antibacterial activity against drug-resistant carbapenemase producing Klebsiella pneumoniae clinical isolate KP-13-55 after 16 to 20 hrs by broth microdilution method; assay type: functional; how it was run: as §1
# Staphylococcus aureus [14] = assay: Antibacterial activity against methicillin-resistant Staphylococcus aureus clinical isolate 20130911034sau after 16 to 20 hrs by broth microdilution method; assay type: functional; how it was run: as §1
# Staphylococcus aureus [15] = assay: Induction of inner membrane permeabilization in Staphylococcus aureus ATCC 29213 at 10 to 20 ug/ml measured every 2 mins for 12 mins by propidium iodide staining-based fluorescence assay; assay type: functional, organism-based; how it was run: as §3
# Klebsiella pneumoniae [16] = assay: Antibacterial activity against drug-resistant carbapenemase producing Klebsiella pneumoniae clinical isolate KP-13-45 after 16 to 20 hrs by broth microdilution method; assay type: functional; how it was run: as §1
# Escherichia coli [17] = assay: Antibacterial activity against drug-resistant NDM1 producing Escherichia coli clinical isolate CF-13-61 after 16 to 20 hrs by broth microdilution method; assay type: functional; how it was run: as §1
# Staphylococcus aureus [18] = assay: Antibacterial activity against methicillin-resistant Staphylococcus aureus clinical isolate 0831010 after 16 to 20 hrs by broth microdilution method; assay type: functional; how it was run: as §1
# Escherichia coli [19] = assay: Induction of cytoplasmic membrane depolarization in Escherichia coli ATCC 25922 at 10 to 20 ug/ml measured every 2 mins for 12 mins by DiSC35 dye-based fluorescence assay; assay type: functional, organism-based
# How it was run: (§4)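 Mid-log cells (~10⁸ CFU/mL) were suspended in PBS (S. aureus) or HEPES/glucose/KCl with EDTA (E. coli). They were preloaded with DiSC3(5) for 30 min (S. aureus) or 40 min (E. coli), and baseline fluorescence was read for 8 min. Compound was added to 20 µg/mL final, and fluorescence (ex 622/em 670 nm) was read every 2 min for 12 min. Water served as control.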
# Staphylococcus aureus [20] = assay: Antibacterial activity against methicillin-resistant Staphylococcus aureus clinical isolate 1-may after 16 to 20 hrs by broth microdilution method; assay type: functional; how it was run: as §1
# Escherichia coli [21] = assay: Antibacterial activity against drug-resistant NDM1 producing Escherichia coli clinical isolate 1460 after 16 to 20 hrs by broth microdilution method; assay type: functional; how it was run: as §1
# Staphylococcus aureus [22] = assay: Antibacterial activity against methicillin-resistant Staphylococcus aureus clinical isolate 1208143 after 16 to 20 hrs by broth microdilution method; assay type: functional; how it was run: as §1
# Escherichia coli [23] = assay: Antibacterial activity against drug-resistant NDM1 producing Escherichia coli clinical isolate Ecl-13-62 after 16 to 20 hrs by broth microdilution method; assay type: functional; how it was run: as §1
# Klebsiella pneumoniae [24] = assay: Antibacterial activity against drug-resistant carbapenemase producing Klebsiella pneumoniae clinical isolate KP-13-54 after 16 to 20 hrs by broth microdilution method; assay type: functional; how it was run: as §1
# Klebsiella pneumoniae [25] = assay: Antibacterial activity against drug-resistant carbapenemase producing Klebsiella pneumoniae clinical isolate KP-14-18 after 16 to 20 hrs by broth microdilution method; assay type: functional; how it was run: as §1
# Escherichia coli [26] = assay: Antibacterial activity against drug-resistant NDM1 producing Escherichia coli clinical isolate EC-13-49 after 16 to 20 hrs by broth microdilution method; assay type: functional; how it was run: as §1
# Klebsiella pneumoniae [27] = assay: Antibacterial activity against drug-resistant carbapenemase producing Klebsiella pneumoniae clinical isolate KP-14-3 after 16 to 20 hrs by broth microdilution method; assay type: functional; how it was run: as §1
# [28] = Hemolytic activity in sheep RBC after 1 hr; assay type: ADME, cell-based, Ovis aries, Erythrocyte; details: sheep red blood cells (erythrocytes)
# How it was run: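 Sheep red blood cells (150 µL suspension) mixed with 50 µL of compound dilutions (5120-10 µg/mL), 1 h at 37 °C, then centrifuged. Supernatant read at 540 nm. Percent hemolysis calculated relative to RBC-only control (0%) and 0.1% Triton X-100 (100%).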
# Klebsiella pneumoniae [29] = assay: Antibacterial activity against drug-resistant carbapenemase producing Klebsiella pneumoniae clinical isolate KP-14-1 after 16 to 20 hrs by broth microdilution method; assay type: functional; how it was run: as §1
# Staphylococcus aureus [30] = assay: Antibacterial activity against methicillin-resistant Staphylococcus aureus clinical isolate 1105183 cono7 after 16 to 20 hrs by broth microdilution method; assay type: functional; how it was run: as §1
# Staphylococcus aureus [31] = assay: Antibacterial activity against methicillin-resistant Staphylococcus aureus clinical isolate 20131012632sau after 16 to 20 hrs by broth microdilution method; assay type: functional; how it was run: as §1
# Escherichia coli [32] = assay: Antibacterial activity against drug-resistant NDM1 producing Escherichia coli clinical isolate EC-14-54 after 16 to 20 hrs by broth microdilution method; assay type: functional; how it was run: as §1
# Escherichia coli [33] = assay: Antibacterial activity against drug-resistant NDM1 producing Escherichia coli clinical isolate Ecl-14-59 after 16 to 20 hrs by broth microdilution method; assay type: functional; how it was run: as §1
# Klebsiella pneumoniae [34] = assay: Antibacterial activity against drug-resistant carbapenemase producing Klebsiella pneumoniae clinical isolate EC-13-23 after 16 to 20 hrs by broth microdilution method; assay type: functional; how it was run: as §1
# Escherichia coli [35] = assay: Antibacterial activity against drug-resistant NDM1 producing Escherichia coli clinical isolate EA-14-61 after 16 to 20 hrs by broth microdilution method; assay type: functional; how it was run: as §1
# Staphylococcus aureus [36] = assay: Induction of cytoplasmic membrane depolarization in Staphylococcus aureus ATCC 29213 at 10 to 20 ug/ml measured every 2 mins for 12 mins by DiSC35 dye-based fluorescence assay; assay type: functional, organism-based; how it was run: as §4
# Klebsiella pneumoniae [37] = assay: Antibacterial activity against drug-resistant carbapenemase producing Klebsiella pneumoniae clinical isolate KP-14-8 after 16 to 20 hrs by broth microdilution method; assay type: functional; how it was run: as §1
# Escherichia coli [38] = assay: Antibacterial activity against drug-resistant NDM1 producing Escherichia coli clinical isolate KP-13-58 after 16 to 20 hrs by broth microdilution method; assay type: functional; how it was run: as §1
# Klebsiella pneumoniae [39] = assay: Antibacterial activity against drug-resistant carbapenemase producing Klebsiella pneumoniae clinical isolate KP-14-5 after 16 to 20 hrs by broth microdilution method; assay type: functional; how it was run: as §1
# Enterococcus faecalis = assay: Antibacterial activity against Enterococcus faecalis ATCC 29212 after 16 to 20 hrs by broth microdilution method; assay type: functional; how it was run: as §2
# Klebsiella pneumoniae [40] = assay: Antibacterial activity against drug-resistant carbapenemase producing Klebsiella pneumoniae clinical isolate KP-14-2 after 16 to 20 hrs by broth microdilution method; assay type: functional; how it was run: as §1
structure (smiles),measurement,setting,value
CCCCCCCC[N+](C)(C)CC(=O)Nc1ccc(C(=O)/C=C/c2ccc(F)cc2)cc1.[Cl-],MIC,Staphylococcus aureus [1],8 µg/mL
same,MIC,Staphylococcus aureus [2],2 µg/mL
same,MIC,Salmonella enterica,4 µg/mL
same,MIC,Escherichia coli [3],2 µg/mL
same,MIC,Staphylococcus aureus [4],4 µg/mL
same,MIC,Escherichia coli [5],16 µg/mL
same,MIC,Escherichia coli [6],4 µg/mL
same,Activity,Escherichia coli [7],Active
same,MIC,Escherichia coli [8],16 µg/mL
same,MIC,Staphylococcus aureus [9],0.5 µg/mL
same,MIC,Klebsiella pneumoniae [10],8 µg/mL
same,MIC,Klebsiella pneumoniae [11],4 µg/mL
same,MIC,Escherichia coli [12],4 µg/mL
same,MIC,Klebsiella pneumoniae [13],8 µg/mL
same,MIC,Staphylococcus aureus [14],0.5 µg/mL
same,Activity,Staphylococcus aureus [15],Active
same,MIC,Klebsiella pneumoniae [16],4 µg/mL
same,MIC,Escherichia coli [17],16 µg/mL
same,MIC,Staphylococcus aureus [18],0.5 µg/mL
same,Activity,Escherichia coli [19],Active
same,MIC,Staphylococcus aureus [20],1 µg/mL
same,MIC,Escherichia coli [21],8 µg/mL
same,MIC,Staphylococcus aureus [22],2 µg/mL
same,MIC,Escherichia coli [23],4 µg/mL
same,MIC,Klebsiella pneumoniae [24],4 µg/mL
same,MIC,Klebsiella pneumoniae [25],8 µg/mL
same,MIC,Escherichia coli [26],4 µg/mL
same,MIC,Klebsiella pneumoniae [27],8 µg/mL
same,HC50 at 1 h,[28],83 µg/mL
same,MIC,Klebsiella pneumoniae [29],4 µg/mL
same,MIC,Staphylococcus aureus [30],1 µg/mL
same,MIC,Staphylococcus aureus [31],2 µg/mL
same,MIC,Escherichia coli [32],16 µg/mL
same,MIC,Escherichia coli [33],4 µg/mL
same,MIC,Klebsiella pneumoniae [34],2 µg/mL
same,MIC,Escherichia coli [35],4 µg/mL
same,Activity,Staphylococcus aureus [36],Active
same,MIC,Klebsiella pneumoniae [37],4 µg/mL
same,MIC,Escherichia coli [38],1 µg/mL
same,MIC,Klebsiella pneumoniae [39],4 µg/mL
same,MIC,Enterococcus faecalis,2 µg/mL
same,MIC,Klebsiella pneumoniae [40],16 µg/mL
